# According to PMC9128166 (Cancer Science, 2022):
# “And” between values parts separate entries of the source, which are not always exact repeats. Equal entries are not always repeated. “Also recorded” adds a separate entry of the source. Where two headings read alike, the source gives them in different places.
# How the values were obtained:
# [1] = type: in vivo, Japanese patients
# [2] = test system: relapsed or refractory marginal zone lymphoma; assay: Investigator-assessed response; type: in vivo, Japanese patients
# Method in brief: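 Investigator-assessed response by Lugano criteria in the full analysis set (all treated patients). Patients received 10 or 20 mg QD orally for 8 weeks, then the same dose QW. CT, FDG-PET or PET-CT was chosen by subtype, using the same technique as at screening. Scans ran every 8 weeks through week 24, every 12 weeks through week 96, then every 24 weeks until progression.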
# [3] = Any postbaseline abnormality, N = 17
# [4] = Worst grade postbaseline Grade 3, N = 17
# [5] = Worst grade postbaseline Grade 4, N = 17
# [6] = among 16 patients with grade 0 at baseline
# [7] = two responders with MZL, individual values
smiles,measurement,setting,value
CCOc1c([C@H](C)n2nc(C)c3c(N)ncnc32)cc(Cl)c(F)c1[C@@H]1CNC(=O)C1 [parsaclisib],treatment‐emergent new or worsening decreased neutrophils to grade 3 or 4,"[1]; 5 of 17 patients, all during first 8 weeks",29.4%
same,Alanine aminotransferase (increased),[1]; [3],7 (41.2) n (%)
same,Albumin (decreased),[1]; [3],9 (52.9) n (%)
same,Alkaline phosphatase (increased),[1]; [3],7 (41.2) n (%)
same,Aspartate aminotransferase (increased),[1]; [3],7 (41.2) n (%)
same,Calcium (decreased),[1]; [3],8 (47.1) n (%)
same,Creatinine (increased),[1]; [3],17 (100.0) n (%)
same,Leukocytes (decreased),[1]; [3],9 (52.9) n (%)
same,Neutrophils (decreased),[1]; [3],12 (70.6) n (%)
same,Platelets (decreased),[1]; [3],7 (41.2) n (%)
same,Potassium (increased),[1]; [3],5 (29.4) n (%)
same,Sodium (decreased),[1]; [3],5 (29.4) n (%)
same,Alanine aminotransferase (increased),[1]; [4],0 (0.0) n (%)
same,Albumin (decreased),[1]; [4],0 (0.0) n (%)
same,Alkaline phosphatase (increased),[1]; [4],0 (0.0) n (%)
same,Aspartate aminotransferase (increased),[1]; [4],0 (0.0) n (%)
same,Calcium (decreased),[1]; [4],0 (0.0) n (%)
same,Creatinine (increased),[1]; [4],0 (0.0) n (%)
same,Leukocytes (decreased),[1]; [4],0 (0.0) n (%)
same,Neutrophils (decreased),[1]; [4],4 (23.5) n (%)
same,Platelets (decreased),[1]; [4],0 (0.0) n (%)
same,Potassium (increased),[1]; [4],0 (0.0) n (%)
same,Sodium (decreased),[1]; [4],0 (0.0) n (%)
same,Alanine aminotransferase (increased),[1]; [5],0 (0.0) n (%)
same,Albumin (decreased),[1]; [5],0 (0.0) n (%)
same,Alkaline phosphatase (increased),[1]; [5],0 (0.0) n (%)
same,Aspartate aminotransferase (increased),[1]; [5],0 (0.0) n (%)
same,Calcium (decreased),[1]; [5],0 (0.0) n (%)
same,Creatinine (increased),[1]; [5],0 (0.0) n (%)
same,Leukocytes (decreased),[1]; [5],0 (0.0) n (%)
same,Neutrophils (decreased),[1]; [5],1 (5.9) n (%)
same,Platelets (decreased),[1]; [5],0 (0.0) n (%)
same,Potassium (increased),[1]; [5],0 (0.0) n (%)
same,Sodium (decreased),[1]; [5],0 (0.0) n (%)
same,"shifts to increased ALT, grade 1",[1]; [6],5 patients
same,"shifts to increased ALT, grade 2",[1]; [6],2 patients
same,"shifts to increased AST, grade 1",[1]; [6],7 patients
same,treatment‐emergent elevations of ALT or AST to grade 3 or 4,"[1]; human, in vivo",No treatment‐emergent worsening in aminotransferase elevations to grade 3 or 4; also recorded: no treatment‐emergent elevations of ALT or AST to grade 3 or 4
same,elevation in ALT,[1]; shifts to grade 1 or 2,41.2%
same,elevation in AST,[1]; shifts to grade 1 or 2,41.2%
same,"BOR, CMR/CR",[2]; MZL (n = 2),0 (0.0) n (%)
same,"BOR, NMR/SD",[2]; MZL (n = 2),0 (0.0) n (%)
same,"BOR, PMD/PD",[2]; MZL (n = 2),0 (0.0) n (%)
same,"BOR, PMR/PR",[2]; MZL (n = 2),2 (100) n (%)
same,Objective response,[2]; MZL (n = 2),2 (100.0) n (%)
same,"BOR, Not assessed","[2]; MZL (n = 2), no postbaseline response data available",0 (0.0) n (%)
same,ORR,"[2]; MZL, 2 of 2 patients",100%
same,observed PFS,[2]; [7],16.7 months and 22.0 months
same,observed response duration,[2]; [7],14.8 months and 16.8 months
